Results from ChEMBL document CHEMBL1781902, “Anticancer properties of an important drug lead podophyllotoxin can be efficiently mimicked by diverse heterocyclic scaffolds accessible via one-step synthesis” (2011).
Active and inactive are the calls of the source. The calls are words filed in the database; no cut-off is given here.

Tests used:
[1] = test system: MCF7; assay: Antiproliferative activity against human MCF7 cells after 48 hrs by MTT assay; format: functional; conditions: MCF7, 48 h
Outline: (§1)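 Cells were seeded at 2 × 10^4 cells/mL, allowed to adhere 24 h, then exposed 48 h to a concentration series, with DMSO as control. MTT was added for 2 h at 37 °C, formazan dissolved in DMSO and OD read at 490 nm. GI50 is the concentration giving 50% viability loss versus DMSO; 8 replicates, at least two independent experiments, ± SD.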

[2] = test system: HeLa; assay: Antiproliferative activity against human HeLa cells after 48 hrs by MTT assay; format: functional; outline: as §1
[3] = species: Bos taurus; assay: Inhibition of purified bovine tubulin polymerization assessed as microtubule destabilization at 3 uM after 20 mins by fluorescence spectrophotometric analysis relative to control
Outline: (§2)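 Purified bovine tubulin was incubated at 37 °C in buffer with 10% glycerol and 1 mM GTP, each agent in a separate run, against a 0.05% DMSO control. Polymerization was followed by fluorescence spectrophotometry for 20 min, reading every 15 s.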

[4] = test system: HeLa; assay: Antimitotic activity in human HeLa cells assessed as visible deffect in microtubule organization at 5 nM after 3 hrs by inverted microscopic analysis; format: functional, cell-based
Outline: (§3)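 HeLa cells in DMEM with 10% fetal calf serum, pyruvate, bicarbonate and PSF were treated 3 h with compound solubilized in DMSO and prediluted in medium, or with 0.1% DMSO carrier. Cells were fixed in methanol at −20°C and blocked 1 h in PBS-5% BSA. They were stained overnight at 4°C for tubulin, Hec1 and Hoechst 33342, then imaged by epifluorescence with structured illumination.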

[5] = test system: Jurkat; assay: Induction of apoptosis in human Jurkat cells assessed as cleavage of caspase 3 substrate DEVD-p-nitroanaline 2 hrs by spectrophotometric analysis; format: functional, cell-based
Outline: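 Jurkat cells (RPMI-1640, 10% FBS) were treated at 0.1, 0.5 and 1 μM alongside DMSO control. Lysates from 1 × 10^6 cells were normalized by BCA protein assay, then incubated with DEVD-pNA substrate for 2 h at 37 °C. Read at 405 nm and expressed relative to DMSO set as one. Quadruplicates, repeated at least twice.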

[6] = species: Bos taurus; assay: Inhibition of purified bovine tubulin polymerization assessed as microtubule destabilization at 25 uM after 20 mins by fluorescence spectrophotometric analysis; outline: as §2
[7] = test system: HeLa; assay: Antimitotic activity in human HeLa cells assessed as disruption of mitotic microtubule organization at 5 nM after 3 hrs by inverted microscopic analysis; format: functional, cell-based
Outline: (§4)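 HeLa cells in DMEM with 10% fetal calf serum, pyruvate, bicarbonate and PSF were exposed for 3 h to compound diluted from DMSO stock into medium, carrier 0.1% DMSO. Cells were fixed in methanol at −20 °C, blocked 1 h in PBS with 5% BSA, then stained overnight at 4 °C with anti-tubulin, anti-Hec1 and Hoechst 33342. Imaged by epifluorescence microscopy with structured illumination.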

[8] = test system: HeLa; assay: Antimitotic activity in human HeLa cells assessed as disruption of interphase microtubule organization at 5 nM after 3 hrs by inverted microscopic analysis; format: functional, cell-based; outline: as §4
[9] = test system: Jurkat; assay: Induction of apoptosis in human Jurkat cells at 5 to 8 nM after 48 hrs by annexinV-propidium iodide staining based FITC analysis; format: functional, cell-based
Outline: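 Jurkat cells plated at 2 × 10^5 cells/mL were exposed for 48 h across a concentration range. They were pelleted, resuspended in HHB containing CaCl2, propidium iodide and Annexin-V-FITC, and labelled 20 min at 37 °C. Annexin-V-positive cells were scored by flow cytometry as % apoptotic. Triplicates, repeated at least twice, ± SD.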

[10] = test system: HeLa; assay: Antimitotic activity in human HeLa cells assessed as nucleated microtubule at 10 uM after 3 hrs by inverted microscopic analysis; format: functional, cell-based; outline: as §4
[11] = test system: HeLa; assay: Antimitotic activity in human HeLa cells assessed as visible deffect in mitotic spindle formation at 10 uM after 3 hrs by inverted microscopic analysis; format: functional, cell-based; outline: as §3
[12] = test system: HeLa; assay: Antimitotic activity in human HeLa cells assessed as disruption of interphase microtubule organization at 10 uM after 3 hrs by inverted microscopic analysis; format: functional, cell-based; outline: as §3

O=C1OCC2=C1[C@H](c1cc(Br)cc(Br)c1)c1ccc3ccccc3c1N2 showed a GI50 [1] of 9 nM and a GI50 [2] of 9 nM.
O=C1OCC2=C1[C@@H](c1cc(Br)cc(Br)c1)c1ccc3ccccc3c1N2 was tested, and the GI50 [1] was 14000 nM and the GI50 [2] was 19000 nM.
CC(=O)O[C@H]1C(=O)[C@@]2(C)[C@H]([C@H](OC(=O)c3ccccc3)[C@]3(O)C[C@H](OC(=O)[C@H](O)[C@@H](NC(=O)c4ccccc4)c4ccccc4)C(C)=C1C3(C)C)[C@]1(OC(C)=O)CO[C@@H]1C[C@@H]2O was tested, and the inhibition [3] was “inactive”.
With COc1cc2c(c(OC)c1OC)-c1ccc(OC)c(=O)cc1[C@@H](NC(C)=O)CC2 the Activity [4] was “inactive”.
In the case of O=C1OCC2=C1C(c1cc(Br)cc(Br)c1)c1cn[nH]c1N2 (racemic), the Activity [5] is reported as “Active”, the GI50 [1] is reported as 25 nM and the inhibition [6] is reported as “Active”. The GI50 [2] was 25 nM.
COc1cc(C2C3=C(COC3=O)Nc3[nH]ncc32)cc(OC)c1OC (racemic) gave a GI50 [1] of 250 nM and a GI50 [2] of 3000 nM.
With COc1cc(C2C3=C(COC3=O)Nc3[nH]ncc32)cc(Br)c1OC (racemic) the GI50 [1] was 250 nM and the GI50 [2] was 750 nM.
O=C1OCC2=C1C(c1cccc(Br)c1)c1cn[nH]c1N2 (racemic) gave a GI50 [1] of 100 nM and a GI50 [2] of 75 nM.
Compound Cc1n[nH]c2c1C(c1cncc(Br)c1)C1=C(COC1=O)N2 (racemic) has a GI50 [1] of 800 nM and a GI50 [2] of 3000 nM.
O=C1OCC2=C1C(c1cncc(Br)c1)c1cn[nH]c1N2 (racemic) showed a GI50 [1] of 15 nM and a GI50 [2] of 75 nM.
Work on Cc1n[nH]c2c1C(c1cc(Br)cc(Br)c1)C1=C(COC1=O)N2 (racemic) yielded a GI50 [1] of 75 nM and a GI50 [2] of 75 nM.
Work on COc1cc(Br)cc(C2C3=C(COC3=O)Nc3[nH]nc(C)c32)c1O (racemic) yielded a GI50 [1] of 100 nM and a GI50 [2] of 35 nM.
COc1cc(Br)cc(C2C3=C(COC3=O)Nc3[nH]ncc32)c1O (racemic) was tested, and the GI50 [1] was 30 nM and the GI50 [2] was 25 nM.
In the case of Cc1n[nH]c2c1C(c1cc(Br)ccc1O)C1=C(COC1=O)N2 (racemic), the GI50 [1] is reported as 250 nM and the GI50 [2] is reported as 300 nM.
O=C1OCC2=C1C(c1cc(Br)ccc1O)c1cn[nH]c1N2 (racemic) gave a GI50 [1] of 25 nM and a GI50 [2] of 50 nM.
COc1cccc(C2C3=C(COC3=O)Nc3[nH]ncc32)c1O (racemic) showed a GI50 [1] of 500 nM and a GI50 [2] of 2000 nM.
With O=C1OCC2=C1C(c1cc(Br)cc(Br)c1O)c1cn[nH]c1N2 (racemic) the Activity [7] was “Active”, the Activity [8] was “Active” and the Activity [5] was “Active”. For the same compound, the GI50 [1] was 10 nM, the Activity [9] was “Active” and the inhibition [6] was “Active”. The GI50 [2] was 20 nM and the Activity [10] was “Active”.
For O=C1OCC2=C1C(c1cc(Br)cs1)c1cn[nH]c1N2 (racemic), the GI50 [1] was 740 nM and the GI50 [2] was 1150 nM.
For COc1cc(C2C3=C(COC3=O)Nc3c2ccc2ccccc32)cc(OC)c1OC (racemic), the GI50 [1] was 3 nM and the GI50 [2] was 3 nM.
For O=C1OCC2=C1C(c1cc(Br)cc(Br)c1)c1ccc3ccccc3c1N2 (racemic), the GI50 [1] was 14 nM and the GI50 [2] was 16 nM.
Compound COc1cc(C2C3=C(COC3=O)Nc3c2ccc2ccccc32)cc(Br)c1OC (racemic) has a GI50 [1] of 3 nM and a GI50 [2] of 3 nM.
Compound O=C1OCC2=C1C(c1cc(Br)cc(Br)c1O)c1ccc3ccccc3c1N2 (racemic) has a GI50 [1] of 21 nM and a GI50 [2] of 18 nM.
COc1cc(Br)cc(C2C3=C(COC3=O)Nc3c2ccc2ccccc32)c1O (racemic) gave a GI50 [1] of 3 nM and a GI50 [2] of 3 nM.
O=C1OCC2=C1C(c1cc(Br)ccc1O)c1ccc3ccccc3c1N2 (racemic) showed a GI50 [1] of 3 nM and a GI50 [2] of 3 nM.
For O=C1OCC2=C1C(c1cncc(Br)c1)c1ccc3ccccc3c1N2 (racemic), the GI50 [1] was 13 nM and the GI50 [2] was 7 nM.
In the case of O=C1OCC2=C1C(c1cc(Br)cs1)c1ccc3ccccc3c1N2 (racemic), the GI50 [1] is reported as 3 nM and the GI50 [2] is reported as 3 nM.
For COc1cc(C2C3=C(COC3=O)Nc3c2ccc2ccc(O)cc32)cc(OC)c1OC (racemic), the GI50 [1] was 3 nM and the GI50 [2] was 2 nM.
Work on O=C1OCC2=C1C(c1cc(Br)cc(Br)c1)c1ccc3ccc(O)cc3c1N2 (racemic) yielded a GI50 [1] of 3 nM and a GI50 [2] of 6 nM.
COc1cc(C2C3=C(COC3=O)Nc3c2ccc2ccc(O)cc32)cc(Br)c1OC (racemic) was tested, and the GI50 [1] was 3 nM and the GI50 [2] was 2 nM.
With O=C1OCC2=C1C(c1cc(Br)cc(Br)c1O)c1ccc3ccc(O)cc3c1N2 (racemic) the GI50 [1] was 3 nM and the GI50 [2] was 7 nM.
Work on COc1cc(Br)cc(C2C3=C(COC3=O)Nc3c2ccc2ccc(O)cc32)c1O (racemic) yielded a GI50 [1] of 3 nM and a GI50 [2] of 6 nM.
For O=C1OCC2=C1C(c1cc(Br)ccc1O)c1ccc3ccc(O)cc3c1N2 (racemic), the GI50 [1] was 3 nM and the GI50 [2] was 3 nM.
For O=C1OCC2=C1C(c1cncc(Br)c1)c1ccc3ccc(O)cc3c1N2 (racemic), the GI50 [1] was 3 nM and the GI50 [2] was 3 nM.
Work on O=C1OCC2=C1C(c1cc(Br)cs1)c1ccc3ccc(O)cc3c1N2 (racemic) yielded a GI50 [1] of 3 nM and a GI50 [2] of 3 nM.
COc1cc(C2C3=C(COC3=O)Nc3c2ccc2c(O)cccc32)cc(OC)c1OC (racemic) gave a GI50 [1] of 3 nM and a GI50 [2] of 3 nM.
Compound O=C1OCC2=C1C(c1cc(Br)cc(Br)c1)c1ccc3c(O)cccc3c1N2 (racemic) has a GI50 [1] of 23 nM and a GI50 [2] of 21 nM.
Nc1cc2c(c3ccccc13)NC1=C(C(=O)OC1)C2c1cc(Br)cc(Br)c1 (racemic) was tested, and the GI50 [1] was 16 nM and the GI50 [2] was 21 nM.
In the case of COc1cc(C2C3=C(COC3=O)Nc3ccc4ccccc4c32)cc(OC)c1OC (racemic), the GI50 [1] is reported as 121 nM and the GI50 [2] is reported as 540 nM.
Compound O=C1OCC2=C1C(c1cc(Br)cc(Br)c1)c1c(ccc3ccccc13)N2 (racemic) has a GI50 [1] of 201 nM and a GI50 [2] of 420 nM.
In the case of COc1cc(C2C3=C(COC3=O)Nc3cc4c(cc32)CCCC4)cc(OC)c1OC (racemic), the GI50 [1] is reported as 19 nM and the GI50 [2] is reported as 18 nM.
O=C1OCC2=C1C(c1cc(Br)cc(Br)c1)c1cc3c(cc1N2)CCCC3 (racemic) showed a GI50 [1] of 70 nM and a GI50 [2] of 100 nM.
For COc1cc(C2C3=C(COC3=O)Nc3c2ccc2[nH]ccc32)cc(OC)c1OC (racemic), the GI50 [1] was 22 nM and the GI50 [2] was 19 nM.
Work on O=C1OCC2=C1C(c1cc(Br)cc(Br)c1)c1ccc3[nH]ccc3c1N2 (racemic) yielded a GI50 [1] of 21 nM and a GI50 [2] of 114 nM.
COc1cc(C2C3=C(COC3=O)Nc3[nH][nH]c(=O)c32)cc(OC)c1OC (racemic) was tested, and the GI50 [1] was > 10000 nM and the GI50 [2] was > 10000 nM.
With O=C1OCC2=C1C(c1cc(Br)cc(Br)c1)c1c([nH][nH]c1=O)N2 (racemic) the GI50 [1] was > 10000 nM and the GI50 [2] was > 10000 nM.
Compound COc1cc(C2C3=C(COC3=O)Nc3nc(SC)nc(N)c32)cc(OC)c1OC (racemic) has a GI50 [1] of 170 nM and a GI50 [2] of 125 nM.
With CSc1nc(N)c2c(n1)NC1=C(C(=O)OC1)C2c1cc(Br)cc(Br)c1 (racemic) the GI50 [1] was 1020 nM and the GI50 [2] was 561 nM.
COc1cc(C2C3=C(COC3=O)Nc3[nH]nc(C)c32)cc(OC)c1OC (racemic) gave a GI50 [1] of 5000 nM and a GI50 [2] of 5000 nM.
In the case of COc1cc(C2C3=C(COC3=O)Nc3[nH]nc(C)c32)cc(Br)c1OC (racemic), the GI50 [1] is reported as 1000 nM and the GI50 [2] is reported as 750 nM.
Work on Cc1n[nH]c2c1C(c1cccc(Br)c1)C1=C(COC1=O)N2 (racemic) yielded a GI50 [1] of 4000 nM and a GI50 [2] of 3000 nM.
With COc1cc([C@@H]2c3cc4c(cc3[C@H](O)[C@H]3COC(=O)[C@H]23)OCO4)cc(OC)c1OC [PODOFILOX] the Activity [11] was “Active”, the Activity [12] was “inactive” and the Activity [5] was “Active”. For the same compound, the GI50 [1] was 10 nM, the inhibition [6] was “Active” and the GI50 [2] was 20 nM.
